Reference: ChEMBL document CHEMBL1140996, “Synthesis and in vitro antibacterial activity of new steroidal thiosemicarbazone derivatives” (2008)
≈ marks a conversion by molar mass, not a printed value.

Key:
Staphylococcus aureus [1] = experiment: Antibacterial activity against Staphylococcus aureus at 10 to 100 ug/mL after 18 hrs by halo zone test; type: functional
How it was run: (§1)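 Disk diffusion (halo zone). Strains subcultured in BHI, 18 h at 37 °C. Cells suspended in saline by McFarland to about 10^5 CFU/mL, mixed with antibiotic agar at 40 °C and plated. 6.0 mm paper disks loaded with DMSO-stock dilutions of 10, 20, 25, 50 and 100 per mL. Inhibition zone diameter (mm) read after 18 h at 36 °C. Amoxicillin (30) disk positive control, DMSO disk negative control.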

Streptococcus pyogenes [2] = experiment: Antibacterial activity against Streptococcus pyogenes at 10 to 100 ug/mL after 18 hrs by halo zone test; type: functional; how it was run: as §1
Salmonella typhimurium [3] = experiment: Antibacterial activity against Salmonella Typhimurium at 10 to 100 ug/mL after 18 hrs by halo zone test; type: functional, Salmonella enterica subsp. enterica serovar Typhimurium; how it was run: as §1
Escherichia coli [4] = experiment: Antibacterial activity against Escherichia coli at 10 to 100 ug/mL after 18 hrs by halo zone test; type: functional; how it was run: as §1
Staphylococcus aureus [5] = experiment: Antibacterial activity against Staphylococcus aureus after 18 hrs by macro dilution test; type: functional
How it was run: (§2)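 Macro-dilution broth test. Each tube received a 24 h old inoculum, standard inoculum about 10^5 CFU/mL. Incubated 18 h at 37 °C. MIC taken visually as the lowest concentration preventing visible growth. Amoxicillin positive control, DMSO negative control.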

Streptococcus pyogenes [6] = experiment: Antibacterial activity against Streptococcus pyogenes after 18 hrs by macro dilution test; type: functional; how it was run: as §2
Salmonella typhimurium [7] = experiment: Antibacterial activity against Salmonella Typhimurium after 18 hrs by macro dilution test; type: functional, Salmonella enterica subsp. enterica serovar Typhimurium; conditions: Salmonella enterica; how it was run: as §2
Escherichia coli [8] = experiment: Antibacterial activity against Escherichia coli after 18 hrs by macro dilution test; type: functional; how it was run: as §2

SMILES | inhibition zone (IZ) (Staphylococcus aureus [1]) | inhibition zone (IZ) (Streptococcus pyogenes [2]) | inhibition zone (IZ) (Salmonella typhimurium [3]) | inhibition zone (IZ) (Escherichia coli [4]) | MIC (Staphylococcus aureus [5]) | MIC (Streptococcus pyogenes [6]) | MIC (Salmonella typhimurium [7]) | MIC (Escherichia coli [8])
CC(C)CCC[C@@H](C)[C@H]1CC[C@H]2[C@@H]3/C(=N/NC(=S)NC4CCCCCCC4)C=C4C[C@@H](Cl)CC[C@]4(C)[C@H]3CC[C@]12C | 15.6 mm | 14 mm | 14.6 mm | 12.4 mm | 64 µg/mL (≈ 106 µM) | 128 µg/mL (≈ 212 µM) | 128 µg/mL (≈ 212 µM) | 64 µg/mL (≈ 106 µM)
CC(C)CCC[C@@H](C)[C@H]1CC[C@H]2[C@@H]3/C(=N/NC(=S)NC4CCCC4)C=C4C[C@@H](Cl)CC[C@]4(C)[C@H]3CC[C@]12C | 16.2 mm | 13.4 mm | 12.5 mm | 15.6 mm | 64 µg/mL (≈ 114 µM) | 64 µg/mL (≈ 114 µM) | 128 µg/mL (≈ 228 µM) | 64 µg/mL (≈ 114 µM)
CC1(C)S[C@@H]2[C@H](NC(=O)[C@H](N)c3ccc(O)cc3)C(=O)N2[C@H]1C(=O)O [AMOXICILLIN] | 21 mm | 22.2 mm | 25.2 mm | 20 mm | 32 µg/mL (≈ 87.6 µM) | 32 µg/mL (≈ 87.6 µM) | 32 µg/mL (≈ 87.6 µM) | 32 µg/mL (≈ 87.6 µM)
CC(C)CCC[C@@H](C)[C@H]1CC[C@H]2[C@@H]3/C(=N/NC(=S)NC4CCCCC4)C=C4C[C@@H](Cl)CC[C@]4(C)[C@H]3CC[C@]12C | 13.4 mm | 12.2 mm | 14.4 mm | 11.8 mm | 32 µg/mL (≈ 55.7 µM) | 64 µg/mL (≈ 111 µM) | 128 µg/mL (≈ 223 µM) | 64 µg/mL (≈ 111 µM)
CC(C)CCC[C@@H](C)[C@H]1CC[C@H]2[C@@H]3/C(=N/NC(=S)NC4CCCCCCC4)C=C4CCCC[C@]4(C)[C@H]3CC[C@]12C | 9.9 mm | 11.3 mm | 10.2 mm | 10 mm | 256 µg/mL (≈ 451 µM) | 128 µg/mL (≈ 225 µM) | 128 µg/mL (≈ 225 µM) | 256 µg/mL (≈ 451 µM)
CC(=O)O[C@H]1CC[C@@]2(C)C(=C/C(=N\NC(=S)NC3CCCC3)[C@H]3[C@@H]4CC[C@H]([C@H](C)CCCC(C)C)[C@@]4(C)CC[C@@H]32)C1 | 12.5 mm | 11.8 mm | 14.6 mm | 12.4 mm | 32 µg/mL (≈ 54.8 µM) | 64 µg/mL (≈ 110 µM) | 64 µg/mL (≈ 110 µM) | 32 µg/mL (≈ 54.8 µM)
CC(C)CCC[C@@H](C)[C@H]1CC[C@H]2[C@@H]3/C(=N/NC(=S)NC4CCCC4)C=C4CCCC[C@]4(C)[C@H]3CC[C@]12C | 10.4 mm | 9.5 mm | 9.2 mm | 9.4 mm | 256 µg/mL (≈ 487 µM) | 128 µg/mL (≈ 243 µM) | 128 µg/mL (≈ 243 µM) | 256 µg/mL (≈ 487 µM)
CC(=O)O[C@H]1CC[C@@]2(C)C(=C/C(=N\NC(=S)NC3CCCCCCC3)[C@H]3[C@@H]4CC[C@H]([C@H](C)CCCC(C)C)[C@@]4(C)CC[C@@H]32)C1 | 12.6 mm | 11.4 mm | 13.6 mm | 13.8 mm | 128 µg/mL (≈ 204 µM) | 64 µg/mL (≈ 102 µM) | 128 µg/mL (≈ 204 µM) | 128 µg/mL (≈ 204 µM)
CC(C)CCC[C@@H](C)[C@H]1CC[C@H]2[C@@H]3/C(=N/NC(=S)NC4CCCCC4)C=C4CCCC[C@]4(C)[C@H]3CC[C@]12C | 10.2 mm | 9.2 mm | 10.4 mm | 7.8 mm | 128 µg/mL (≈ 237 µM) | 256 µg/mL (≈ 474 µM) | 256 µg/mL (≈ 474 µM) | 128 µg/mL (≈ 237 µM)
CC(=O)O[C@H]1CC[C@@]2(C)C(=C/C(=N\NC(=S)NC3CCCCC3)[C@H]3[C@@H]4CC[C@H]([C@H](C)CCCC(C)C)[C@@]4(C)CC[C@@H]32)C1 | 14.6 mm | 16.8 mm | 14.5 mm | 13.2 mm | 64 µg/mL (≈ 107 µM) | 64 µg/mL (≈ 107 µM) | 64 µg/mL (≈ 107 µM) | 32 µg/mL (≈ 53.5 µM)
